# Only some compounds are listed: those with a hit (about 2.6% of all), similar ones and a draw of the others.
# SENP6 block: inhibitors of human SENP6 protease; Q9GZR1; Recombinant SENP6 catalytic domain, aminoluciferin luminescence; inhibition, % at 10 µM; hit rate 1.8% among 330,000; AID 2599;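 active means inhibition above about 50% at the single tested dose, limit read from the data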;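 further: plate controls were DMSO wells with enzyme for no effect and DMSO wells lacking enzyme for full effect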
# Target sequence (Q9GZR1 628-1112 limits assumed): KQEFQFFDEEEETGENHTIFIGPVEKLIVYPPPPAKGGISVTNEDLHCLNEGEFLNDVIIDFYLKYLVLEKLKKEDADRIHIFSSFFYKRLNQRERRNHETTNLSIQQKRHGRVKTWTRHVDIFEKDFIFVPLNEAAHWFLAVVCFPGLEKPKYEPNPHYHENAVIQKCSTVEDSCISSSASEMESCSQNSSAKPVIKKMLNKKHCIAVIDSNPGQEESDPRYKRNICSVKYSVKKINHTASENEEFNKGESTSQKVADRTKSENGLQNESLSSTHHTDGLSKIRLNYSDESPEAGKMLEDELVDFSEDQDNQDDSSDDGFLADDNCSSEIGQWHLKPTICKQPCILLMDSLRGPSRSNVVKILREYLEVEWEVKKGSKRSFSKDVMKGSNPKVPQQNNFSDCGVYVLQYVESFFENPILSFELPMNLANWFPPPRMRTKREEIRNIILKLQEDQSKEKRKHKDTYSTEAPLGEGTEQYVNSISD
# Platelet DG rel: platelet dense granule release activity; human platelet-rich plasma, SFLLRN dense granule ATP release, luminescence; inhibition, %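 (compounds screened at 7.5 µM in platelet-rich plasma)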; hit rate 0.22% among 300,000;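 active means mean replicate score, as percent of positive control, at or above 50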
# SENP7 inh: inhibitors of human SENP7 protease | hit rate 1.5% among 330,000 | Q9BQF6 | inhibition, % at 5 µM | recombinant SENP7, Z-RLRGG-aminoluciferin luminescence, 40 min | AID 434973;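 active means inhibition above about 50% at the single test dose, limit read from the data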;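 further: plate controls were DMSO with enzyme for no effect and no enzyme buffer wells for full effect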
# SENP8 block-1: blocks the human protease SENP8 | purified SENP8, Z-RLRGG-aminoluciferin cleavage, luminescence | inhibition, % at 10 µM | hit rate 1.2% among 330,000; in the data active means inhibition above about 50%
# SENP1 FRET inh: SENP1 (human) catalytic domain inhibition. Q9P0U3. recombinant SENP1 catalytic domain, CyPet-SUMO1-YPet FRET cleavage. inhibition, % at 10 µM. hit rate 0.21% among 360,000. AID 624204;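 active means inhibition at least 30% at 10 µM, raw YFP signal under a set limit, fluorescence ratio 0.5 to 1.5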;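 further: 0% = enzyme with DMSO and 100% = no enzyme wells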
#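 System: Recombinant human SENP1 catalytic domain, His6-tagged | Incubation: Enzyme reaction for 50 min at room temperature, dark | Medium: Tris pH 8 with BME, BSA, NP40 and catalase | Also added: 25 nM SUMO1 FRET substrate | Compound: 10 µM single point, 0.5% DMSO | Measured by: FRET fluorescence in CFP and YFP emission channels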
# SENP8 block-2: inhibitors of human SENP8 protease; Q96LD8; recombinant SENP8, Nedd8 substrate fluorescence; inhibition, % at 20 µM; hit rate 0.64% among 360,000; in the data active means inhibition mostly above about 40%, no sharp cut-off; inactive means mostly below about 27%
# SENP8 confirm: human SENP8 inhibition, confirmed; shares compounds with SENP7 inh; hit rate 40% among 6,200; Recombinant SENP8, Z-RLRGG-aminoluciferin luminescence, 60 min; inhibition, % at 12.5 µM;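 active means mean inhibition across replicates above about 50%, limit read from the data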
# SENP6 confirm: human SENP6 inhibition, confirmed. recombinant SENP6, Z-RLRGG-aminoluciferin luminescence. AID 488915. shares compounds with SENP7 inh. hit rate 58% among 6,200. inhibition, % at 12.5 µM
# SENP7 conf: human SENP7 inhibition, confirmed; inhibition, % at 12.5 µM; hit rate 69% among 6,200; shares compounds with SENP7 inh; recombinant SENP7, Z-RLRGG-aminoluciferin luminescence, 40 min; AID 488917
# Casp3 SENP sel: caspase-3 inhibition (SENP selectivity assay). hit rate 60% among 6,200. purified caspase-3, Z-DEVD-aminoluciferin luminescence, 60 min. AID 488918. shares compounds with SENP7 inh. inhibition, % at 12.5 µM;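 active means mean inhibition above about 50%, limit read from the data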;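 further: plate controls were enzyme with DMSO for no effect and wells without caspase-3 for full effect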
# Luc interf: luminescence interference (SENP counter-screen); shares compounds with SENP7 inh; Pre-incubated SENP8/Z-RLRGG-aminoluciferin, luciferase luminescence interference; inhibition, % at 12.5 µM; hit rate 39% among 6,200;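 active means mean inhibition above about 50% when retested at one dose, limit read from the data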;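 further: plate controls were DMSO wells with completed reaction for no effect and substrate without enzyme for full effect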
# An asterisk follows results filed as active; i = inactive; . = not tested or not shown.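 How the source made its calls, unless noted: active means mean inhibition above about 50% in the one-dose retest (limit read from the data); inactive means the rest.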
SMILES,SENP6 block,Platelet DG rel,SENP7 inh,SENP8 block-1,SENP1 FRET inh,SENP8 block-2,SENP8 confirm,SENP6 confirm,SENP7 conf,Casp3 SENP sel,Luc interf
COc1ccc(CCNC(=S)Nc2ccc(S(=O)(=O)Nc3ncccn3)cc2)cc1OC,-6,-2,1,2,0,0,.,.,.,.,.
Cc1ccc(C)c(Nc2nc(N)c3ccccc3n2)c1,58*,14,49,46,-13,-119,27,30,75*,65*,44
COc1cc(C(=O)NNC(=S)NCc2ccco2)cc(OC)c1OC,-15,4,-1,-5,0,3,.,.,.,.,.
COc1cc(/C=N/NC(=O)c2cc[n+]([O-])cc2)ccc1O,19,0,-2,0,3,18,.,.,.,.,.
CCOC(=O)c1cnc(SCCc2ccccc2)nc1N,58*,0,28,13,0,-2,0,25,11,22,32
COc1cc(Cl)c(NC2=CC(=O)C(=O)c3ccccc32)c(OC)c1,-12,.,60*,75*,-2,i,1,90*,74*,8,0
Oc1nc(Nc2ccccc2)sc1/C=C1\C=Nc2ccccc21,64*,-6,51*,34,-142,-33,13,34,55*,15,5
CC(C)(C)NC(=O)C1c2ccccc2OCC(=O)N1CCc1ccccc1 (stereo not given),.,.,.,.,2,11,.,.,.,.,.
O=C(CCc1ccccc1)Nc1sc2c(c1C(=O)O)CCCC2,3,1,0,3,2,-21,.,.,.,.,.
CCOc1ccccc1N1CC(C(=O)N(Cc2nnc(-c3ccccc3Cl)o2)C2CC2)CC1=O (stereo not given),0,19,2,-16,0,2,.,.,.,.,.
CCCc1cc(C(=O)N2CCCC(Cc3ccccc3C)(C(=O)OCC)C2)no1 (stereo not given),-14,10,7,-1,-1,15,.,.,.,.,.
O=C(Oc1ccc(-c2ccccc2)cc1)N1CCCCC1,53*,-12,33,18,0,0,-4,-5,-6,-2,-4
Cc1cc(C(=O)COC(=O)c2ccc(O)cc2O)c(C)n1-c1ccccc1,89*,.,61*,84*,0,-4,88*,89*,96*,59*,32
Cc1ccc(CN2C(=O)CCC2(C)c2nnnn2-c2ccc3c(c2)OCCO3)cc1 (stereo not given),.,.,.,.,2,16,.,.,.,.,.
O=C(CCS(=O)(=O)c1ccccc1)Nc1ncc([N+](=O)[O-])s1,0,-13,-3,-9,-9,11,.,.,.,.,.
Cc1ccccc1/C=C\c1nc2ccccc2c(=O)[nH]1,76*,6,85*,69*,1,-74,15,24,62*,25,-4
Cc1cc(C(=O)Nc2sc3c(c2C#N)CCCCC3)cs1,57*,-14,77*,31,-24,-20,16,38,40,23,16
O=C(NC(=S)Nc1cccc(CO)c1)c1ccc(-c2ccccc2)cc1,56*,4,10,27,1,6,6,-2,15,4,-1
NNc1nc2c(-c3ccc(Cl)cc3)nnn2c2ccccc12,85*,4,45,48,-40,-479,-17,-11,-5,2,-4
COc1ccc(NC(=O)C2CCCN(S(C)(=O)=O)C2)cc1Cl (stereo not given),-16,-1,-10,-5,3,9,.,.,.,.,.
O=[N+]([O-])c1ccc(NN=Cc2ccc3c(c2)OCO3)nc1,.,.,.,.,-33,-59,.,.,.,.,.
Cc1cc(/C=C(\C#N)c2nc3ccccc3[nH]2)c(C)n1C,-1,-1,0,-5,-43,-83,.,.,.,.,.
O=c1cc(-c2cccs2)oc2ccc(Cl)cc12,55*,0,50*,34,-2,-93,25,27,51*,46,18
Cc1cc(/C=N/Nc2ncnc(N)c2[N+](=O)[O-])c(C)n1-c1ccccc1,0,67*,97*,94*,4,55*,6,61*,95*,52*,11
COc1ccccc1C1NC(=O)NC(C)=C1C(=O)OCC1CCCCC1 (stereo not given),.,.,.,.,2,14,.,.,.,.,.
SMILES,SENP6 block,Platelet DG rel,SENP7 inh,SENP8 block-1,SENP1 FRET inh,SENP8 block-2,SENP8 confirm,SENP6 confirm,SENP7 conf,Casp3 SENP sel,Luc interf
O=C(Nc1ccc(F)c(Cl)c1)c1ccc2c(=O)n3c(nc2c1)CCCCC3,76*,-6,69*,28,0,17,14,60*,91*,62*,13
COc1cccc(NC(=O)Nc2ccc3c(c2)OCO3)c1,73*,24,79*,55*,1,-3,54*,51*,84*,74*,71*
O=C(COC(=O)c1ccc2c(c1)OCO2)NCc1ccc2c(c1)OCO2,-3,0,1,6,2,4,.,.,.,.,.
O=C(NCCCN1CCOCC1)/C(=C/c1ccco1)NC(=O)c1ccccc1,4,-3,-1,0,1,8,.,.,.,.,.
CC(=O)c1cnc(Nc2cccc(Cl)c2Cl)s1,53*,-5,48,41,-4,-270,62*,58*,86*,61*,5
O=S(=O)(Nc1ccc(O)c2ccccc12)c1cccs1,63*,5,19,30,1,20,13,12,-6,-2,-1
CCCC(=O)Nc1ccc(C#Cc2ccccc2)cc1,45,9,51*,6,-4,11,2,13,19,13,2
CC(C)NC(=O)NC(=O)COC(=O)C1(C)CC1(Cl)Cl (stereo not given),-12,0,3,0,1,6,.,.,.,.,.
Cc1ccc2nc(/C(C#N)=C/c3ccc(O)c(O)c3)[nH]c2c1,65*,4,8,17,-37,-163,54*,48,72*,30,9
CCOc1ccc(S(=O)(=O)/N=C(/Nc2ccc(OC)cc2)c2ccccc2)cc1,4,1,-3,0,0,6,.,.,.,.,.

# From PubChem
